From ChEMBL document CHEMBL3120154, “2-[N-Alkyl(R-phenyl)-aminomethyl]-3-phenyl-7-trifluoromethylquinoxalines as anticancer agents inhibitors of folate enzymes” (Eur J Med Chem, 2014)

How the values were obtained:
Assay type in all cases: functional
HOP-62 = experiment: Cytotoxicity against human HOP62 cells at 10^-6 M after 48 hrs by SRB assay; details: HOP-62, 48 h, read-out: GI
In short: (§1)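 Run by NCI on its 60-line human tumor cell panel, after a three-cell-line prescreen. Cells were exposed to drug for 48 h over a 5-log range: 100, 10, 1, 0.1 and 0.01 micromolar. Growth was estimated by sulforhodamine B (SRB) protein staining. Percent growth inhibition (I%) was recorded at each concentration relative to untreated control cells.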

[1] = Cytotoxicity against human UACC257 cells at 10^-5 M after 48 hrs by SRB assay; details: UACC-257, 48 h, read-out: GI
HL-60(TB) [2] = experiment: Cytotoxicity against human HL-60(TB) cells at 10^-5 M after 48 hrs by SRB assay; details: HL-60, 48 h, read-out: GI
In short: (§2)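 NCI 60-human-tumour-cell-line screen run over a 5-log dose range (100, 10, 1, 0.1 and 0.01 µM). Cells were exposed to drug for 48 h. Growth was estimated by sulforhodamine B protein staining. Values are percent growth inhibition at each concentration, relative to untreated control cells.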

M14 = experiment: Cytotoxicity against human M14 cells at 10^-6 M after 48 hrs by SRB assay; details: M14, 48 h, read-out: GI
In short: (§3)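 Run in the NCI 60-cell-line screen after a three-line prescreen. Cells got a 48 h drug exposure; viability/growth was estimated with the sulforhodamine B protein assay. Growth inhibition (I%) was recorded at 100, 10, 1, 0.1 and 0.01 micromolar. Percent growth is relative to untreated control cells, and negative values indicate cell kill.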

SNB-19 = experiment: Cytotoxicity against human SNB19 cells at 10^-5 M after 48 hrs by SRB assay; details: SNB-19, 48 h, read-out: GI
SN12C = experiment: Cytotoxicity against human SN12C cells at 10^-5 M after 48 hrs by SRB assay; details: read-out: GI
[3] = Cytotoxicity against human UACC257 cells at 10^-6 M after 48 hrs by SRB assay; details: UACC-257, 48 h, read-out: GI
CAKI-1 = experiment: Cytotoxicity against human Caki1 cells at 10^-6 M after 48 hrs by SRB assay; details: CAKI-1, 48 h, read-out: GI; in short: as §1
[4] = Cytotoxicity against human OVCAR5 cells at 10^-5 M after 48 hrs by SRB assay; details: OVCAR-5, 48 h, read-out: GI
In short: (§4)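 Second-stage screen in the 60-cell-line human tumor panel at NCI, over a 5-log range (100, 10, 1, 0.1, 0.01 micromolar). Cells were exposed to drug for 48 h and growth was estimated with a sulforhodamine B protein stain. The value is percent growth inhibition at each concentration.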

HT-29 [5] = experiment: Cytotoxicity against human HT-29 cells at 10^-5 M after 48 hrs by SRB assay; details: HT-29, 48 h, read-out: GI; in short: as §1
HT-29 [6] = experiment: Cytotoxicity against human HT-29 cells at 10^-6 M after 48 hrs by SRB assay; details: HT-29, 48 h, read-out: GI; in short: as §1
NCI-H322M [7] = experiment: Cytotoxicity against human NCI-H322M cells at 10^-6 M after 48 hrs by SRB assay; details: read-out: GI; in short: as §3
SNB-75 = experiment: Cytotoxicity against human SNB75 cells at 10^-6 M after 48 hrs by SRB assay; details: SNB-75, 48 h, read-out: GI
HOP-92 = experiment: Cytotoxicity against human HOP92 cells at 10^-5 M after 48 hrs by SRB assay; details: HOP-92, 48 h, read-out: GI; in short: as §1
MDA-MB-231 = experiment: Cytotoxicity against human MDA-MB-231 cells at 10^-6 M after 48 hrs by SRB assay; details: MDA-MB-231, 48 h, read-out: GI; in short: as §3
SF-539 [8] = experiment: Cytotoxicity against human SF539 cells at 10^-5 M after 48 hrs by SRB assay; details: SF-539, 48 h, read-out: GI; in short: as §4
786-0 [9] = experiment: Cytotoxicity against human 786-0 cells at 10^-5 M after 48 hrs by SRB assay; details: 786-0, 48 h, read-out: GI; in short: as §1
U-251 = experiment: Cytotoxicity against human U251 cells at 10^-5 M after 48 hrs by SRB assay; details: U-251, 48 h, read-out: GI
LOX IMVI = experiment: Cytotoxicity against human LOXIMVI cells at 10^-5 M after 48 hrs by SRB assay; details: read-out: GI; in short: as §3
DU-145 = experiment: Cytotoxicity against human DU145 cells at 10^-5 M after 48 hrs by SRB assay; details: DU-145, 48 h, read-out: GI; in short: as §1
[10] = Cytotoxicity against human EKVX cells at 10^-6 M after 48 hrs by SRB assay; details: read-out: GI; in short: as §1
MCF7 [11] = experiment: Cytotoxicity against human MCF7 cells at 10^-5 M after 48 hrs by SRB assay; details: MCF7, 48 h, read-out: GI; in short: as §3
SK-OV-3 [12] = experiment: Cytotoxicity against human SKOV3 cells at 10^-5 M after 48 hrs by SRB assay; details: SK-OV-3, 48 h, read-out: GI; in short: as §4
IGROV-1 = experiment: Cytotoxicity against human IGROV1 cells at 10^-6 M after 48 hrs by SRB assay; details: IGROV-1, 48 h, read-out: GI; in short: as §3
NCI-H322M [13] = experiment: Cytotoxicity against human NCI-H322M cells at 10^-5 M after 48 hrs by SRB assay; details: read-out: GI; in short: as §3
MCF7 [14] = experiment: Cytotoxicity against human MCF7 cells at 10^-6 M after 48 hrs by SRB assay; details: MCF7, 48 h, read-out: GI; in short: as §3
NCI-H226 = experiment: Cytotoxicity against human NCI-H226 cells at 10^-6 M after 48 hrs by SRB assay; details: NCI-H226, 48 h, read-out: GI; in short: as §3
SK-OV-3 [15] = experiment: Cytotoxicity against human SKOV3 cells at 10^-6 M after 48 hrs by SRB assay; details: SK-OV-3, 48 h, read-out: GI; in short: as §4
COLO 205 = experiment: Cytotoxicity against human COLO205 cells at 10^-6 M after 48 hrs by SRB assay; details: COLO 205, 48 h, read-out: GI; in short: as §1
786-0 [16] = experiment: Cytotoxicity against human 786-0 cells at 10^-6 M after 48 hrs by SRB assay; details: 786-0, 48 h, read-out: GI; in short: as §1
UACC-62 = experiment: Cytotoxicity against human UACC62 cells at 10^-6 M after 48 hrs by SRB assay; details: UACC-62, 48 h, read-out: GI
HL-60(TB) [17] = experiment: Cytotoxicity against human HL-60(TB) cells at 10^-6 M after 48 hrs by SRB assay; details: HL-60, 48 h, read-out: GI; in short: as §2
CCRF-CEM = experiment: Cytotoxicity against human CCRF-CEM cells at 10^-6 M after 48 hrs by SRB assay; details: read-out: GI; in short: as §1
PC-3 [18] = experiment: Cytotoxicity against human PC3 cells at 10^-6 M after 48 hrs by SRB assay; details: PC-3, 48 h, read-out: GI; in short: as §4
PC-3 [19] = experiment: Cytotoxicity against human PC3 cells at 10^-5 M after 48 hrs by SRB assay; details: PC-3, 48 h, read-out: GI; in short: as §4
SF-539 [20] = experiment: Cytotoxicity against human SF539 cells at 10^-6 M after 48 hrs by SRB assay; details: SF-539, 48 h, read-out: GI; in short: as §4
A498 = experiment: Cytotoxicity against human A498 cells at 10^-5 M after 48 hrs by SRB assay; details: A498, 48 h, read-out: GI; in short: as §1

| Compound | inhibition of growth at 1 µM (HOP-62) [%] | inhibition of growth at 10 µM [1] [%] | inhibition of growth at 10 µM (HL-60(TB) [2]) [%] | inhibition of growth at 1 µM (M14) [%] | inhibition of growth at 10 µM (SNB-19) [%] | inhibition of growth at 10 µM (SN12C) [%] | inhibition of growth at 1 µM [3] [%] | inhibition of growth at 1 µM (CAKI-1) [%] | inhibition of growth at 10 µM [4] [%] | inhibition of growth at 10 µM (HT-29 [5]) [%] | inhibition of growth at 1 µM (HT-29 [6]) [%] | inhibition of growth at 1 µM (NCI-H322M [7]) [%] | inhibition of growth at 1 µM (SNB-75) [%] | inhibition of growth at 10 µM (HOP-92) [%] | inhibition of growth at 1 µM (MDA-MB-231) [%] | inhibition of growth at 10 µM (SF-539 [8]) [%] | inhibition of growth at 10 µM (786-0 [9]) [%] | inhibition of growth at 10 µM (U-251) [%] | inhibition of growth at 10 µM (LOX IMVI) [%] | inhibition of growth at 10 µM (DU-145) [%] | also measured |
| --- | --- | --- | --- | --- | --- | --- | --- | --- | --- | --- | --- | --- | --- | --- | --- | --- | --- | --- | --- | --- | --- |
| C#CCN(Cc1nc2cc(C(F)(F)F)ccc2nc1-c1ccccc1)c1ccc(C)cc1 | 56 | < 40 | 85 | 54 | 92 | 80 | < 40 | < 40 | 71 | 99 | < 40 | < 40 | < 40 | < 40 | < 40 | 49 | 70 | 85 | 54 | < 40 | inhibition of growth at 1 µM [10]: < 40%; inhibition of growth at 10 µM (MCF7 [11]): 70%; inhibition of growth at 10 µM (SK-OV-3 [12]): 112%; inhibition of growth at 1 µM (IGROV-1): < 40%; inhibition of growth at 10 µM (NCI-H322M [13]): 62%; inhibition of growth at 1 µM (MCF7 [14]): 64%; inhibition of growth at 1 µM (NCI-H226): < 40%; inhibition of growth at 1 µM (SK-OV-3 [15]): < 40%; inhibition of growth at 1 µM (COLO 205): 108%; inhibition of growth at 1 µM (786-0 [16]): < 40%; inhibition of growth at 1 µM (UACC-62): < 40%; inhibition of growth at 1 µM (HL-60(TB) [17]): 66%; inhibition of growth at 1 µM (CCRF-CEM): < 40%; inhibition of growth at 1 µM (PC-3 [18]): < 40%; inhibition of growth at 10 µM (PC-3 [19]): < 40%; inhibition of growth at 1 µM (SF-539 [20]): < 40%; inhibition of growth at 10 µM (A498): 116% |
| CCN(Cc1nc2cc(C(F)(F)F)ccc2nc1-c1ccccc1)c1ccc(OC)c(OC)c1 | < 40 | 146 | 83 | < 40 | < 40 | 21 | 104 | 19 | < 40 | 40 | < 40 | < 40 | < 40 | 21 | < 40 | 18 | 15 | 62 | 23 | 26 | inhibition of growth at 1 µM [10]: < 40%; inhibition of growth at 10 µM (MCF7 [11]): 25%; inhibition of growth at 10 µM (SK-OV-3 [12]): < 40%; inhibition of growth at 1 µM (IGROV-1): < 40%; inhibition of growth at 10 µM (NCI-H322M [13]): < 40%; inhibition of growth at 1 µM (MCF7 [14]): < 40%; inhibition of growth at 1 µM (NCI-H226): 17%; inhibition of growth at 1 µM (SK-OV-3 [15]): < 40%; inhibition of growth at 1 µM (COLO 205): < 40%; inhibition of growth at 1 µM (786-0 [16]): < 40%; inhibition of growth at 1 µM (UACC-62): < 40%; inhibition of growth at 1 µM (HL-60(TB) [17]): < 40%; inhibition of growth at 1 µM (CCRF-CEM): < 40%; inhibition of growth at 1 µM (PC-3 [18]): 13%; inhibition of growth at 10 µM (PC-3 [19]): 56%; inhibition of growth at 1 µM (SF-539 [20]): < 40%; inhibition of growth at 10 µM (A498): 63% |
